According to ChEMBL document CHEMBL3244215, “Fluorinated pyrimidine nucleosides. 3. Synthesis and antitumor activity of a series of 5'-deoxy-5-fluoropyrimidine nucleosides” (J Med Chem, 1979):
Active and inactive are the calls of the source. The rule behind the calls is not given here.

Key:
Sarcoma-180 [1] = experiment: Antitumor activity against mouse Sarcoma 180 cells allografted in CD1 mouse at 100 mg/kg, ip qd administered shortly post implantation continued for 8 days relative to vehicle-treated control; format: functional, organism-based; design: dose 100 mg/kg
Outline: (§1)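 Compounds dissolved or suspended in H2O, given ip as 1.0 mL shortly after tumor implantation, then daily to eight doses in total. Mice killed 8 days after implantation; tumors excised and weighed. Mean tumor weight of treated mice (T) compared with that of H2O-treated controls (C), expressed as C/T index.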

Mus musculus [2] = experiment: Toxicity in mouse in po dosed CD1 mouse assessed as leukopenia administered once daily starting shortly post implantation continued for 8 days relative to vehicle-treated control; format: organism-based; conditions: in vivo, 192 h
Mus musculus [3] = experiment: Toxicity in mouse in po dosed CD1 mouse assessed as change in body weight administered once daily starting shortly post implantation continued for 8 days relative to vehicle-treated control; format: organism-based; conditions: in vivo, 192 h
Sarcoma-180 [4] = experiment: Antitumor activity against mouse Sarcoma 180 cells allografted in CD1 mouse at 12.5 mg/kg, ip qd administered shortly post implantation continued for 8 days relative to vehicle-treated control; format: functional, organism-based; design: dose 12.5 mg/kg; outline: as §1
Sarcoma-180 [5] = experiment: Antitumor activity against mouse Sarcoma 180 cells allografted in CD1 mouse at 200 mg/kg, ip qd administered shortly post implantation continued for 8 days relative to vehicle-treated control; format: functional, organism-based; design: dose 200 mg/kg; outline: as §1
Sarcoma-180 [6] = experiment: Antitumor activity against mouse Sarcoma 180 cells allografted in CD1 mouse at 25 mg/kg, ip qd administered shortly post implantation continued for 8 days relative to vehicle-treated control; format: functional, organism-based; design: dose 25 mg/kg; outline: as §1
Sarcoma-180 [7] = experiment: Antitumor activity against mouse Sarcoma 180 cells allografted in CD1 mouse at 50 mg/kg, ip qd administered shortly post implantation continued for 8 days relative to vehicle-treated control; format: functional, organism-based; design: dose 50 mg/kg; outline: as §1
Sarcoma-180 [8] = experiment: Antitumor activity against mouse Sarcoma 180 cells allografted in CD1 mouse at 3.12 to 800 mg/kg, ip qd administered shortly post implantation for 8 days relative to vehicle-treated control; format: functional, organism-based
Sarcoma-180 [9] = experiment: Antitumor activity against mouse Sarcoma 180 cells allografted in CD1 mouse at 40 mg/kg, ip qd administered shortly post implantation continued for 8 days relative to vehicle-treated control; format: functional, organism-based; design: dose 40 mg/kg; outline: as §1
Sarcoma-180 [10] = experiment: Antitumor activity against mouse Sarcoma 180 cells allografted in CD1 mouse at 20 mg/kg, ip qd administered shortly post implantation continued for 8 days relative to vehicle-treated control; format: functional, organism-based; design: dose 20 mg/kg; outline: as §1

Compound: C=C1O[C@@H](n2cc(F)c(=O)[nH]c2=O)[C@H](O)[C@@H]1O
- Activity (Sarcoma-180 [1]): inactive

Compound: C[C@H]1O[C@@H](n2cc(F)c(=O)[nH]c2=O)[C@@H](O)[C@H]1O
- Activity (Sarcoma-180 [1]): inactive

Compound: O=c1[nH]c(=O)n([C@H]2C[C@H](O)[C@@H](CO)O2)cc1F [FLOXURIDINE]
- Activity (Mus musculus [2]): Toxic
- Activity (Mus musculus [3]): Toxic

Compound: C[C@H]1O[C@@H](n2cc(F)c(=O)[nH]c2=O)[C@@H](O)[C@@H]1O
- Activity (Sarcoma-180 [1]): inactive

Compound: C[C@H]1O[C@@H](n2cc(F)c(N)nc2=O)[C@H](O)[C@@H]1O
- Activity (Sarcoma-180 [4]): inactive
- Activity (Sarcoma-180 [5]): Active
- Activity (Sarcoma-180 [6]): Active
- Activity (Sarcoma-180 [7]): Active
- Activity (Sarcoma-180 [1]): Active

Compound: C[C@H]1O[C@@H](n2cc(F)c(N)nc2=O)[C@H]2O[C@H]21
- Activity (Sarcoma-180 [5]): inactive

Compound: C[C@H]1O[C@@H](n2cc(F)c(=O)[nH]c2=O)[C@@H]2OC(C)(C)O[C@@H]21
- Activity (Sarcoma-180 [5]): inactive

Compound: C[C@H]1O[C@@H](n2ccc(N)nc2=O)[C@H](O)[C@@H]1O
- Activity (Sarcoma-180 [5]): inactive

Compound: C[C@H]1O[C@@H](n2cc(F)c(=O)[nH]c2=O)[C@H](O)[C@@H]1O [DOXIFLURIDINE]
- Activity (Sarcoma-180 [4]): inactive
- Activity (Sarcoma-180 [5]): Active
- Activity (Sarcoma-180 [6]): Active
- Activity (Mus musculus [2]): Toxic
- Activity (Sarcoma-180 [8]): Active
- Activity (Sarcoma-180 [7]): Active
- Activity (Sarcoma-180 [1]): Active
- Activity (Mus musculus [3]): Toxic

Compound: C[C@H]1O[C@@H]2[C@@H](Oc3nc(=O)c(F)cn32)[C@@H]1O
- Activity (Sarcoma-180 [5]): inactive

Compound: C[C@@H]1O[C@@H](n2cc(F)c(=O)[nH]c2=O)[C@H](O)[C@@H]1O
- Activity (Sarcoma-180 [1]): inactive

Compound: C[C@H]1O[C@@H](n2cc(F)c(N)nc2=O)[C@@H](O)[C@@H]1O
- Activity (Sarcoma-180 [1]): inactive

Compound: C[C@H]1O[C@@H](n2ccc(=O)[nH]c2=O)[C@H](O)[C@@H]1O
- Activity (Sarcoma-180 [5]): inactive

Compound: C[C@H]1O[C@@H]2[C@@H](Oc3nc(N)c(F)c[n+]32)[C@@H]1O
- Activity (Sarcoma-180 [5]): Active
- Activity (Sarcoma-180 [9]): Active
- Activity (Sarcoma-180 [10]): inactive
- Activity (Sarcoma-180 [1]): Active
